{"source": "paper PMC7007182", "about": "(Molecular imaging and biology, 2020)", "key": {"[1]": {"test": "In vitro stability in mouse serum", "type": "in vitro ADME", "settings": "mouse serum at 37 °C, 2 h incubation, HPLC analysis", "summary_of_the_method": "(§1)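 Radiotracer prepared by Al[18F]F chelation: peptide, AlCl3, acetic acid and acetonitrile with [18F]fluoride, heated at 100 °C for 10 min. Product purified on a C18 cartridge, eluted with ethanol/10 mM HCl, diluted in saline and sterile-filtered. Incubated 2 h in PBS (room temperature) or mouse serum (37 °C). Percent intact tracer by reverse-phase HPLC.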"}, "[2]": {"test_system": "GPC3-positive HepG2 cells", "test": "Cell efflux in GPC3-positive HepG2 cells", "type": "cell-based", "settings": "for cell-associated radioactivity at end of efflux study: end of 1 h efflux study; for cell-associated radioactivity at start of efflux study: start of 1 h efflux study", "summary_of_the_method": "(§2)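 Efflux of the Al[18F]F-chelated radiolabelled peptide was followed over time in GPC3-positive HepG2 and GPC3-negative McA-RH7777 hepatoma cells. Cell-associated radioactivity was tracked across the efflux period. n = 4 per group; mean ± SD.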"}, "HepG2 cells": {"test_system": "HepG2 cells", "test": "Internalization in HepG2 cells", "type": "cell-based", "settings": "HepG2 cells at 2 h"}, "[3]": {"test_system": "GPC3-positive HepG2 cells", "test": "Cellular uptake in GPC3-positive HepG2 cells", "type": "cell-based", "settings": "60 min incubation, peak value; n = 4/group, mean ± SD", "summary_of_the_method": "(§3)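 Uptake of the Al[18F]F-labelled peptide (radiochemical purity >97 % by HPLC) was measured as a time course in GPC3-positive HepG2 and GPC3-negative McA-RH7777 cells. Uptake is expressed as a percentage. n = 4 per group; mean ± SD.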"}, "[4]": {"test": "In vitro stability in PBS", "type": "physicochemical", "settings": "PBS at room temperature, 2 h incubation, HPLC analysis", "summary_of_the_method": "as §1"}, "[5]": {"test": "MicroPET/CT imaging, GPC3-positive HepG2 tumor model", "type": "in vivo, nude mice", "settings": "nude, mouse, iv, 5.55 MBq, total radioactivity", "summary_of_the_method": "(§4)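 Nude mice carried subcutaneous HepG2 or McA-RH7777 xenografts (n = 3 per group). Each received 5.55 MBq tracer i.v. under isoflurane. 10-min static microPET/CT scans at 30, 60 and 120 min; 3D-OSEM reconstruction, CT attenuation correction, decay-corrected. %ID/g from ROIs drawn over entire organs. Tumor/muscle, tumor/liver and tumor/kidney ratios calculated from PET data. Mean ± SD; ANOVA or t test.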"}, "[6]": {"test": "Ex vivo biodistribution, HepG2 tumor model", "type": "in vivo, mice", "settings": "mouse, total radioactivity"}, "[7]": {"test": "MicroPET/CT imaging, GPC3-negative McA-RH7777 tumor model", "type": "in vivo, nude mice", "settings": "nude, mouse, iv, 5.55 MBq, total radioactivity", "summary_of_the_method": "as §4"}, "[8]": {"test_system": "GPC3-negative McA-RH7777 cells", "test": "Cellular uptake in GPC3-negative McA-RH7777 cells", "type": "cell-based", "settings": "60 min incubation; n = 4/group, mean ± SD", "summary_of_the_method": "as §3"}, "[9]": {"test_system": "GPC3-negative McA-RH7777 cells", "test": "Cell efflux in GPC3-negative McA-RH7777 cells", "type": "cell-based", "settings": "efflux study", "summary_of_the_method": "as §2"}}, "note": "Residues, ends and D or L forms follow the SMILES beside them. *: point of attachment. NOTA(2S-Bn(4-NHCS)) = O=C(O)CN1CCN(CC(=O)O)C[C@H](Cc2ccc(NC(=S)*)cc2)N(CC(=O)O)CC1", "data": [{"smiles": "CC(C)C[C@H](NC(=O)[C@H](CCCNC(=N)N)NC(=S)Nc1ccc(C[C@H]2CN(CC(=O)O)CCN(CC(=O)O)CCN2CC(=O)O)cc1)C(=O)N[C@@H](CC(N)=O)C(=O)N[C@H](C(=O)NCC(=O)NCC(=O)N[C@H](C(=O)N[C@@H](Cc1ccc(O)cc1)C(=O)N[C@@H](Cc1ccccc1)C(=O)N[C@@H](CC(C)C)C(=O)N[C@H](C(=O)N[C@H](C(=O)N[C@@H](CCCNC(=N)N)C(=O)N[C@@H](CCC(N)=O)C(=O)O)[C@@H](C)O)[C@@H](C)O)[C@@H](C)O)C(C)C", "note": "[Al[^18F]F-GP2076] ({NOTA(2S-Bn(4-NHCS))}-RLNVGGTYFLTTRQ-OH; N-terminus and C-terminus assumed) [listing 1 of 2 here]", "values": [{"measurement": "intact radiotracer in mouse serum", "setting": "[1]", "value": "> 95", "unit": "%"}, {"measurement": "cell-associated radioactivity at end of efflux study", "setting": "[2]", "value": 0.21, "unit": "%"}, {"measurement": "cell-associated radioactivity at start of efflux study", "setting": "[2]", "value": 1.04, "unit": "%"}, {"measurement": "internalization", "setting": "HepG2 cells", "value": "< 10 % of cell uptake"}, {"measurement": "cell uptake in HepG2 cells", "setting": "[3]", "value": "1.08 ± 0.04", "unit": "%"}, {"measurement": "intact radiotracer in PBS", "setting": "[4]", "value": "> 95", "unit": "%"}]}, {"smiles": "CC(C)C[C@H](NC(=O)[C@H](CCCNC(=N)N)NC(=S)Nc1ccc(C[C@H]2CN(CC(=O)O)CCN(CC(=O)O)CCN2CC(=O)O)cc1)C(=O)N[C@@H](CC(N)=O)C(=O)N[C@H](C(=O)NCC(=O)NCC(=O)N[C@H](C(=O)N[C@@H](Cc1ccc(O)cc1)C(=O)N[C@@H](Cc1ccccc1)C(=O)N[C@@H](CC(C)C)C(=O)N[C@H](C(=O)N[C@H](C(=O)N[C@@H](CCCNC(=N)N)C(=O)N[C@@H](CCC(N)=O)C(=O)O)[C@@H](C)O)[C@@H](C)O)[C@@H](C)O)C(C)C", "note": "[Al[^18F]F-GP2076] ({NOTA(2S-Bn(4-NHCS))}-RLNVGGTYFLTTRQ-OH; N-terminus and C-terminus assumed) [listing 2 of 2 here]", "values": [{"measurement": "tissue to tissue ratio at 1 h", "setting": "[5]; HepG2 tumor / kidneys", "value": "0.31 ± 0.04"}, {"measurement": "tissue to tissue ratio at 0.5 h", "setting": "[5]; HepG2 tumor / liver", "value": "0.43 ± 0.06"}, {"measurement": "tissue to tissue ratio at 1 h", "setting": "[5]; HepG2 tumor / liver", "value": "0.59 ± 0.14"}, {"measurement": "tissue to tissue ratio at 2 h", "setting": "[5]; HepG2 tumor / liver", "value": "0.46 ± 0.4"}, {"measurement": "tissue to tissue ratio at 0.5 h", "setting": "[5]; HepG2 tumor / muscle", "value": "5.56 ± 1.36"}, {"measurement": "tissue to tissue ratio at 1 h", "setting": "[5]; HepG2 tumor / muscle", "value": "5.13 ± 2.08"}, {"measurement": "tissue to tissue ratio at 2 h", "setting": "[5]; HepG2 tumor / muscle", "value": "2.68 ± 0.29"}, {"measurement": "tissue uptake at 0.5 h", "setting": "[5]; HepG2 tumor", "value": "2.2 ± 0.36", "unit": "%ID/g"}, {"measurement": "tissue uptake at 1 h", "setting": "[5]; HepG2 tumor", "value": "2.13 ± 0.55", "unit": "%ID/g"}, {"measurement": "tissue uptake at 2 h", "setting": "[5]; HepG2 tumor", "value": "0.73 ± 0.32", "unit": "%ID/g"}, {"measurement": "tissue uptake at 0.5 h", "setting": "[5]; kidneys", "value": "9.83 ± 3.69", "unit": "%ID/g"}, {"measurement": "tissue uptake at 1 h", "setting": "[5]; kidneys", "value": "7.03 ± 2.32", "unit": "%ID/g"}, {"measurement": "tissue uptake at 0.5 h", "setting": "[5]; liver", "value": "5.1 ± 0.53", "unit": "%ID/g"}, {"measurement": "tissue uptake at 1 h", "setting": "[5]; liver", "value": "3.7 ± 0.98", "unit": "%ID/g"}, {"measurement": "tissue uptake at 1 h", "setting": "[6]; HepG2 tumor", "value": "1.13 ± 0.02", "unit": "%ID/g"}, {"measurement": "tissue uptake at 1 h", "setting": "[6]; liver", "value": "2.3 ± 0.56", "unit": "%ID/g"}]}, {"smiles": "CC(C)C[C@H](NC(=O)[C@H](CCCNC(=N)N)NC(=O)[C@H](CC(N)=O)NC(=O)[C@H](CC(=O)O)NC(=O)[C@H](CCCNC(=N)N)NC(=O)CNC(=O)CNC(=O)CNC(=S)Nc1ccc(C[C@H]2CN(CC(=O)O)CCN(CC(=O)O)CCN2CC(=O)O)cc1)C(=O)N[C@@H](CC(N)=O)C(=O)N[C@H](C(=O)NCC(=O)NCC(=O)N[C@H](C(=O)N[C@@H](Cc1ccc(O)cc1)C(=O)N[C@@H](Cc1ccccc1)C(=O)N[C@@H](CC(C)C)C(=O)N[C@H](C(=O)N[C@H](C(=O)N[C@@H](CCCNC(=N)N)C(=O)N[C@@H](CCC(N)=O)C(=O)O)[C@@H](C)O)[C@@H](C)O)[C@@H](C)O)C(C)C", "note": "[Al[^18F]F-GP2633] ({NOTA(2S-Bn(4-NHCS))}-GGGRDNRLNVGGTYFLTTRQ-OH; N-terminus and C-terminus assumed) [listing 1 of 2 here]", "values": [{"measurement": "tissue to tissue ratio at 1 h", "setting": "[5]; HepG2 tumor / kidneys", "value": "0.09 ± 0.01"}, {"measurement": "tissue to tissue ratio at 0.5 h", "setting": "[5]; HepG2 tumor / liver", "value": "1.77 ± 0.2"}, {"measurement": "tissue to tissue ratio at 1 h", "setting": "[5]; HepG2 tumor / liver", "value": "2 ± 0.18"}, {"measurement": "tissue to tissue ratio at 2 h", "setting": "[5]; HepG2 tumor / liver", "value": "1.28 ± 0.25"}, {"measurement": "tissue to tissue ratio at 0.5 h", "setting": "[5]; HepG2 tumor / muscle", "value": "9.11 ± 0.79"}, {"measurement": "tissue to tissue ratio at 1 h", "setting": "[5]; HepG2 tumor / muscle", "value": "12.2 ± 0.62"}, {"measurement": "tissue to tissue ratio at 2 h", "setting": "[5]; HepG2 tumor / muscle", "value": "6.2 ± 1.8"}, {"measurement": "tissue uptake at 0.5 h", "setting": "[5]; HepG2 tumor", "value": "3.13 ± 0.31", "unit": "%ID/g"}, {"measurement": "tissue uptake at 1 h", "setting": "[5]; HepG2 tumor", "value": "3.37 ± 0.35", "unit": "%ID/g"}, {"measurement": "tissue uptake at 2 h", "setting": "[5]; HepG2 tumor", "value": "1.3 ± 0.17", "unit": "%ID/g"}, {"measurement": "tissue uptake at 0.5 h", "setting": "[5]; kidneys", "value": "39.4 ± 0.98", "unit": "%ID/g"}, {"measurement": "tissue uptake at 1 h", "setting": "[5]; kidneys", "value": "36.9 ± 2.05", "unit": "%ID/g"}, {"measurement": "tissue uptake at 0.5 h", "setting": "[5]; liver", "value": "1.8 ± 0.36", "unit": "%ID/g"}, {"measurement": "tissue uptake at 1 h", "setting": "[5]; liver", "value": "1.7 ± 0.26", "unit": "%ID/g"}, {"measurement": "tissue uptake at 1 h", "setting": "[6]; HepG2 tumor", "value": "1.96 ± 0.29", "unit": "%ID/g"}, {"measurement": "tissue uptake at 1 h", "setting": "[6]; liver", "value": "0.97 ± 0.07", "unit": "%ID/g"}, {"measurement": "tissue to tissue ratio at 0.5 h", "setting": "[7]; McA-RH7777 tumor / muscle", "value": "3.87 ± 1.97"}, {"measurement": "tissue to tissue ratio at 1 h", "setting": "[7]; McA-RH7777 tumor / muscle", "value": "6.2 ± 2.67"}, {"measurement": "tissue uptake at 0.5 h", "setting": "[7]; McA-RH7777 tumor", "value": "1.75 ± 0.05", "unit": "%ID/g"}, {"measurement": "tissue uptake at 1 h", "setting": "[7]; McA-RH7777 tumor", "value": "1.64 ± 0.03", "unit": "%ID/g"}, {"measurement": "tissue uptake at 2 h", "setting": "[7]; McA-RH7777 tumor", "value": "0.66 ± 0.06", "unit": "%ID/g"}]}, {"smiles": "CC(C)C[C@H](NC(=O)[C@H](CCCNC(=N)N)NC(=O)[C@H](CC(N)=O)NC(=O)[C@H](CC(=O)O)NC(=O)[C@H](CCCNC(=N)N)NC(=O)CNC(=O)CNC(=O)CNC(=S)Nc1ccc(C[C@H]2CN(CC(=O)O)CCN(CC(=O)O)CCN2CC(=O)O)cc1)C(=O)N[C@@H](CC(N)=O)C(=O)N[C@H](C(=O)NCC(=O)NCC(=O)N[C@H](C(=O)N[C@@H](Cc1ccc(O)cc1)C(=O)N[C@@H](Cc1ccccc1)C(=O)N[C@@H](CC(C)C)C(=O)N[C@H](C(=O)N[C@H](C(=O)N[C@@H](CCCNC(=N)N)C(=O)N[C@@H](CCC(N)=O)C(=O)O)[C@@H](C)O)[C@@H](C)O)[C@@H](C)O)C(C)C", "note": "[Al[^18F]F-GP2633] ({NOTA(2S-Bn(4-NHCS))}-GGGRDNRLNVGGTYFLTTRQ-OH; N-terminus and C-terminus assumed) [listing 2 of 2 here]", "values": [{"measurement": "intact radiotracer in mouse serum", "setting": "[1]", "value": "> 98", "unit": "%"}, {"measurement": "cell-associated radioactivity at end of efflux study", "setting": "[2]", "value": 0.27, "unit": "%"}, {"measurement": "cell-associated radioactivity at start of efflux study", "setting": "[2]", "value": 1.13, "unit": "%"}, {"measurement": "internalization", "setting": "HepG2 cells", "value": "< 10 % of cell uptake"}, {"measurement": "cell uptake in HepG2 cells", "setting": "[3]", "value": "1.15 ± 0.05", "unit": "%"}, {"measurement": "cellular uptake in McA-RH7777 cells", "setting": "[8]", "value": "0.30 ± 0.03", "unit": "%"}, {"measurement": "intact radiotracer in PBS", "setting": "[4]", "value": "> 98", "unit": "%"}, {"measurement": "time for radioactivity to wash out to the baseline", "setting": "[9]", "value": "≤ 5", "unit": "min"}]}]}
